Broadly, the inhibition is the change of the read-out against control, counted positive when it falls. Lower therefore signals a weak effect. As usually defined, the IC50 is the concentration that inhibits the measured activity by half.

SMILES strings stand for the structures. Active and inactive are the calls of the source. The rule behind the calls is not given here. Some results are limits rather than exact numbers.

The text below walks through data of ChEMBL document CHEMBL3856216, “Development of 4,5-dihydro-benzodiazepinone derivatives as a new chemical series of BRD4 inhibitors” (Eur J Med Chem, 2016).

Test [1] addresses T1, Bromodomain-containing protein 4 (Homo sapiens, UniProt O60885). The experiment in a line: Inhibition of human His-tagged BRD4 BD1 (49 to 170 residues) at 30 uM using H-SGRGK(Ac)GGK(Ac)GLGK-(Ac)GGAK(Ac)RHRK(Biotin)-OH as substrate preincubated for 30 mins followed by substrate addition measured after 30 mins by TR-FRET assay relative to control. A digest of the protocol: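 BRD4 bromodomain 1 was tested using a TR-FRET assay kit. Percent inhibition was measured at a single concentration of 30, in triplicate, and reported as mean ± SD.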
(TR-FRET usually uses a lanthanide donor and a delayed reading to cut background.)

The nature of test [2]: (§1) Cytotoxicity against human U937 cells assessed as decrease in cell viability after 24 hrs by MTT assay. In kind it is functional, cell-based. The conditions noted are these: U-937, 24 h.
The nature of test [3]: (§2) Cytotoxicity against human HL60 cells assessed as decrease in cell viability after 24 hrs by MTT assay. In kind it is functional, cell-based. The conditions noted are these: HL-60, 24 h. On the technique in general: Tetrazolium dyes change colour on reduction, which living cells bring about.
A short description of test [4]: Cytotoxicity against human MV4-11 cells assessed as decrease in cell viability after 24 hrs by MTT assay. The conditions noted are these: MV4-11, 24 h. In kind it is functional, cell-based.
Test [5] concerns the target T1, Bromodomain-containing protein 4. The experiment in a line: Inhibition of human BRD4 BD2 (342 to 460 residues) at 30 uM preincubated for 30 mins followed by substrate addition measured after 30 mins by TR-FRET assay relative to control. A digest of the protocol:
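BRD4 BD2 percent inhibition was measured at a single concentration of 30, in triplicate, and reported as mean ± SD.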

Test [6] has the same target. In words: Inhibition of human His-tagged BRD4 BD1 (49 to 170 residues) using H-SGRGK(Ac)GGK(Ac)GLGK-(Ac)GGAK(Ac)RHRK(Biotin)-OH as substrate preincubated for 30 mins followed by substrate addition measured after 30 mins by TR-FRET assay.
Test [7] shares this target. The experiment in a line: Inhibition of human BRD4 BD2 (342 to 460 residues) at 30 uM preincubated for 30 mins followed by substrate addition measured after 30 mins by TR-FRET assay.
The test system of a further test is U-937. Described as §1. It is filed as functional, cell-based.
For test [8], the system named is HL-60. The test is described as §2. It is filed as functional, cell-based.
In test [9] the test system is HL-60. The experiment in a line: Induction of morphological changes in human HL60 cells at 1 to 10 uM after 24 hrs by Hoechst 33258 staining-based fluorescence microscopy. In kind it is functional, cell-based. Put shortly:
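HL-60 cells were cultured with different concentrations and stained with Hoechst 33258. Apoptotic nuclear morphology was examined under an inverted microscope.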

For test [10], the system named is HL-60. In words: Induction of apoptosis in human HL60 cells assessed as early apoptotic cells at 1 uM by annexin V-FITC/propidium iodide staining-based flow cytometric analysis (reference value: 8.23%). It is filed as functional. (Flow cytometry measures light scatter and fluorescence of single cells or particles in a stream.)
In test [11] the test system is HL-60. In words: Induction of apoptosis in human HL60 cells assessed as late apoptotic cells at 1 uM by annexin V-FITC/propidium iodide staining-based flow cytometric analysis (reference value: 6.92%). In kind it is functional.
For test [12], the system named is HL-60. In words: Induction of apoptosis in human HL60 cells assessed as necrotic cells at 1 uM by annexin V-FITC/propidium iodide staining-based flow cytometric analysis (reference value: 0.13%). In kind it is functional.
The test system of test [13] is HL-60. The experiment in a line: Induction of apoptosis in human HL60 cells assessed as viable cells at 1 uM by annexin V-FITC/propidium iodide staining-based flow cytometric analysis (reference value: 84.22%). It is filed as functional. Conditions: read-out: Activity.
Test [14] has as its system HL-60. In words: Induction of apoptosis in human HL60 cells assessed as early apoptotic cells at 5 uM by annexin V-FITC/propidium iodide staining-based flow cytometric analysis (reference value: 8.23%). It is filed as functional.
Test [15] relates to HL-60. The experiment in a line: Induction of apoptosis in human HL60 cells assessed as late apoptotic cells at 5 uM by annexin V-FITC/propidium iodide staining-based flow cytometric analysis (reference value: 6.92%). In kind it is functional.
Test [16] concerns HL-60. The experiment in a line: Induction of apoptosis in human HL60 cells assessed as necrotic cells at 5 uM by annexin V-FITC/propidium iodide staining-based flow cytometric analysis (reference value: 0.13%). In kind it is functional.
Test [17] has as its system HL-60. In words: Induction of apoptosis in human HL60 cells assessed as viable cells at 5 uM by annexin V-FITC/propidium iodide staining-based flow cytometric analysis (reference value: 84.22%). It is filed as functional. Conditions: read-out: Activity.
Test [18] concerns HL-60. In words: Induction of apoptosis in human HL60 cells assessed as early apoptotic cells at 10 uM by annexin V-FITC/propidium iodide staining-based flow cytometric analysis (reference value: 8.23%). In kind it is functional.
Test [19] relates to HL-60. The experiment in a line: Induction of apoptosis in human HL60 cells assessed as late apoptotic cells at 10 uM by annexin V-FITC/propidium iodide staining-based flow cytometric analysis (reference value: 6.92%). It is filed as functional.
Test [20] has as its system HL-60. The experiment in a line: Induction of apoptosis in human HL60 cells assessed as necrotic cells at 10 uM by annexin V-FITC/propidium iodide staining-based flow cytometric analysis (reference value: 0.13%). It is filed as functional.
Test [21] deals with HL-60. The experiment in a line: Induction of apoptosis in human HL60 cells assessed as viable cells at 10 uM by annexin V-FITC/propidium iodide staining-based flow cytometric analysis (reference value: 84.22%). In kind it is functional. The conditions noted are these: read-out: Activity.
Test [22] in a line: Induction of apoptosis in human HL60 cells assessed as upregulation of Bax expression at 1 to 10 uM after 24 hrs by Western blot method. It is filed as functional, cell-based. Conditions: HL-60. Put shortly:
(§3)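 HL-60 cells were treated for 24 h. Lysates were then immunoblotted for Bax, Bcl-2, pro-caspase 3, active caspase 3 and Brd4.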

The test system of test [23] is HL-60. In words: Induction of apoptosis in human HL60 cells assessed as downregulation of Bcl-2 expression at 1 to 10 uM after 24 hrs by Western blot method. It is filed as functional, cell-based. A digest of the protocol:
as §3

Test [24] deals with HL-60. The experiment in a line: Induction of apoptosis in human HL60 cells assessed as caspase-3 cleavage at 1 to 10 uM after 24 hrs by Western blot method. It is filed as functional, cell-based. A digest of the protocol:
as §3

Test [25] can be described thus: Downregulation of BRD4 expression in human HL60 cells at 1 to 10 uM after 24 hrs by Western blot method. In kind it is functional, cell-based. Conditions: HL-60. A digest of the protocol: as §3

For the compound `O=C1CCCc2c1ccn2C(=O)c1ccc2ccccc2c1`, the inhibition in [1] stood at 23.1%.
Same read-out and setting: the value for `O=C1CCN(C(=O)c2ccccc2)c2ccccc2N1` was 32.4%.
For the compound `COc1cc(OC)c2c(=O)[nH]c(-c3cc(C)c(OCCO)c(C)c3)nc2c1` [APABETALONE], the IC50 in [2], in test [3] and in test [4] was greater than 20 µM in each case.
On to `O=C1CCN(C(=O)c2cccc(-c3ccccc3)c2)c2ccccc2N1`, for which the inhibition in test [1] came out at 96.1%; in test [5], 54.2%. Also, the IC50 in test [6] was 1.25 µM; in test [7] it was 11.2 µM; in [2] it was greater than 20 µM; in test [3], 4.02 µM; in test [4] it was 4.21 µM. The Activity entry in the test with U-937 was “Dose-dependent effect”; in the test with HL-60 [8] it was “Dose-dependent effect”; in the test with HL-60 [10] it was 10.15%; with HL-60 [11], 8.32%; in the test with HL-60 [12] it was 0.11%; in the test with HL-60 [14], 21.63%. For the same compound, the Activity in the test on HL-60 [15] was determined as 32.51%; in the test with HL-60 [16] it was 0.9%; in the test with HL-60 [18] it was 17.73%; in the test with HL-60 [19], 45.46%; in the test with HL-60 [20], 1.96%. Moreover, the outcome (in the test with HL-60 [9]; in test [22]; in the test on HL-60 [23]; in the test with HL-60 [24]; in [25]) was Active. The viability at 1 µM in the test with HL-60 [13] was 81.4%. The viability at 5 µM in the test with HL-60 [17] is 45%. Also, the viability at 10 µM in the test on HL-60 [21] is 34.9%.
For the compound `Cc1noc(C)c1NC(=O)c1cccnc1`, the inhibition in [1] worked out at 32.6%.
In the case of `O=C1CCN(C(=O)c2ccc3ccccc3c2)c2ccccc2N1`, in test [1], the inhibition turned out to be 25.3%.
As for `Cc1sc2c(c1C)C(c1ccc(Cl)cc1)=N[C@@H](CC(=O)OC(C)(C)C)c1nnc(C)n1-2`, the values for the IC50 in [2], in test [3] and in test [4] were greater than 20 µM, 5.3 µM and 6.4 µM, respectively.
Turning to `Cc1noc(C)c1NC(=O)c1cccc(-c2ccccc2)c1`, in [1], the inhibition was 46.2%.
For `COc1cc(C(=O)Nc2c(C)noc2C)cc(-c2ccccc2)c1`, the inhibition stood at 64.5% in [1] and 36.3% in test [5]. Moreover, the IC50 in test [6] is 8.24 µM; in test [7], greater than 20 µM; in [2], greater than 20 µM; in [3] it was 17.1 µM; in test [4], 19.2 µM.
On to `Cc1noc(C)c1NC(=O)c1ccc2ccccc2c1`, for which, in [1], the inhibition was 23.1%.
In turn, `O=C1CCCc2c1ccn2C(=O)c1cccc(-c2ccccc2)c1` had an inhibition in test [1] of 32.1%.
On the same count and under the same terms, under `O=C1CCCc2c1ccn2C(=O)c1cccnc1` stands 34.2%; under `CC1C(=O)Nc2ccccc2N1C(=O)c1cccnc1` (stereo not drawn), less than 20%.
For `COc1cc(C(=O)N2CCC(=O)Nc3ccccc32)cc(-c2ccccc2)c1`, the inhibition in test [1] is 88.8%; in [5], 67.1%. Moreover, the IC50 amounted to 2.74 µM in test [6]; 9.14 µM in test [7]; 18.2 µM in test [2]; 8.24 µM in test [3]; 9.61 µM in test [4].
With `COc1cc(C(=O)n2ccc3c2CCCC3=O)cc(-c2ccccc2)c1`, the inhibition in test [1] was found to be 22.8%.
With `O=C1CCCc2c1ccn2C(=O)c1ccccc1`, the inhibition in test [1] was less than 20%.
Take `COc1ccccc1S(=O)(=O)Nc1ccc2c(c1)CN(C)C(=O)N2`: the IC50 was greater than 20 µM in test [2], 2.19 µM in test [3] and 7.75 µM in test [4].
For the compound `O=C1CCN(C(=O)c2cccnc2)c2ccccc2N1`, the inhibition in test [1] is 45.2%.
Same read-out and setting: under `Cc1noc(C)c1NC(=O)c1ccccc1` stands less than 20%.
As to `COc1cc(C(=O)N2c3ccccc3NC(=O)C2C)cc(-c2ccccc2)c1` (stereo not drawn), the inhibition in test [1] amounted to 88.7%; in test [5], 36.2%. Also, the IC50 in test [6] was 6.25 µM; in [7], greater than 20 µM; in test [2] it was greater than 20 µM; in [3], 9.25 µM; in test [4], 17.6 µM.
In [1], `CC1C(=O)Nc2ccccc2N1C(=O)c1ccccc1` (stereo not drawn) had an inhibition of less than 20%.
Same read-out and setting: under `CC1C(=O)Nc2ccccc2N1C(=O)c1ccc2ccccc2c1` (stereo not drawn) stands less than 20%.
For the compound `CC1C(=O)Nc2ccccc2N1C(=O)c1cccc(-c2ccccc2)c1` (stereo not drawn), the inhibition is 72.4% in test [1] and 23.1% in test [5]. The IC50 in [6] is 7.42 µM; in test [7], greater than 20 µM; in test [2], greater than 20 µM; in [3], 11.4 µM; in test [4], 13.2 µM.
